Test results published in ChEMBL document CHEMBL3045880, “Design and syntheses of novel N-(benzothiazol-5-yl)-4,5,6,7-tetrahydro-1H-isoindole-1,3(2H)-dione and N-(benzothiazol-5-yl)isoindoline-1,3-dione as potent protoporphyrinogen oxidase inhibitors” (J Agric Food Chem, 2011).

Key:
Brassica juncea = assay: Herbicidal activity against Brassica juncea assessed as growth inhibition at 150 g/ha postemergence treatment measured after 15 days by Greenhouse test; type: functional; details: post-emergence, 360 h, read-out: GI
Procedure, shortened: (§1)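 Test compounds were made up as 100 g/L emulsifiable concentrates (DMF solvent, Tween-80 emulsifier) and diluted with water. About 20 seeds were sown 1–3 cm deep in clay soil (pH 6.5, 1.6% organic matter) in 9.5 cm pots, kept at 15–30 °C and 50% RH. Postemergence spray was applied to dicots at the 2-leaf stage and monocots at the 1-leaf stage. Controls were untreated and solvent-treated. Injury was scored visually at 15 days, with three replicates.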

Eclipta prostrata = assay: Herbicidal activity against Eclipta prostrata assessed as growth inhibition at 150 g/ha postemergence treatment measured after 15 days by Greenhouse test; type: functional; details: post-emergence, 360 h, read-out: GI; procedure, shortened: as §1
Amaranthus retroflexus = assay: Herbicidal activity against Amaranthus retroflexus assessed as growth inhibition at 150 g/ha postemergence treatment measured after 15 days by Greenhouse test; type: functional; details: post-emergence, 360 h, read-out: GI; procedure, shortened: as §1
Setaria faberi = assay: Herbicidal activity against Setaria faberi (Giant Foxtail) assessed as growth inhibition at 150 g/ha postemergence treatment measured after 15 days by Greenhouse test; type: functional; details: post-emergence, 360 h, read-out: GI; procedure, shortened: as §1
Digitaria sanguinalis = assay: Herbicidal activity against Digitaria sanguinalis (hairy crabgrass) assessed as growth inhibition at 150 g/ha postemergence treatment measured after 15 days by Greenhouse test; type: functional; details: post-emergence, 360 h, read-out: GI; procedure, shortened: as §1
Echinochloa crus-galli = assay: Herbicidal activity against Echinochloa crus-galli (barnyard grass) assessed as growth inhibition at 150 g/ha postemergence treatment measured after 15 days by Greenhouse test; type: functional; details: post-emergence, 360 h, read-out: GI; procedure, shortened: as §1
[1] = biological target: T1, Protoporphyrinogen oxidase (Homo sapiens) (UniProt P50336); assay: Inhibition of Homo sapiens (human) recombinant protoporphyrinogen oxidase by fluorescence detection
T1 sequence (whole entry): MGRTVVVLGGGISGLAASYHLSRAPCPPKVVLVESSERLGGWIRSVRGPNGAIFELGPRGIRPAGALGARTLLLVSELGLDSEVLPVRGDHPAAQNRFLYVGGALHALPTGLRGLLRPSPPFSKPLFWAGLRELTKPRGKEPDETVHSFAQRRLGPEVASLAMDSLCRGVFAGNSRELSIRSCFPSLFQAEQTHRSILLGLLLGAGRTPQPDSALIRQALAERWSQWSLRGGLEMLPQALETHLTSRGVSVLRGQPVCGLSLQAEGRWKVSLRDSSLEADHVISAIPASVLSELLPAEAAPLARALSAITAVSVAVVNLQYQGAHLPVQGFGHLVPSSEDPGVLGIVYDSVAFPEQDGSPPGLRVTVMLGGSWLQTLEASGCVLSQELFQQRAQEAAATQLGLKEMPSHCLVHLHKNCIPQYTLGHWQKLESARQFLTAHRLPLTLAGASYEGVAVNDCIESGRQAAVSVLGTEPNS

Row | Structure (SMILES) | Ki [1] [nM] | inhibition of growth at 150 g/ha (Brassica juncea) [%] | inhibition of growth at 150 g/ha (Eclipta prostrata) [%] | inhibition of growth at 150 g/ha (Amaranthus retroflexus) [%] | inhibition of growth at 150 g/ha (Setaria faberi) [%] | inhibition of growth at 150 g/ha (Digitaria sanguinalis) [%] | inhibition of growth at 150 g/ha (Echinochloa crus-galli) [%]
1 | CCCOC(=O)CSc1nc2cc(N3C(=O)C4=C(CCCC4)C3=O)c(F)cc2s1 | 280 | 60 | 80 | 80 | < 50 | 60 | 60
2 | CCOC(=O)CSc1nc2cc(N3C(=O)C4=C(CCCC4)C3=O)c(F)cc2s1 | 250 | < 50 | 50 | 80 | 60 | 60 | 60
3 | CCOC(=O)CCSc1nc2cc(N3C(=O)c4ccccc4C3=O)c(Cl)cc2s1 | 3760 | – | – | – | – | – | –
4 | COC(=O)CSc1nc2cc(N3C(=O)c4ccccc4C3=O)c(F)cc2s1 | 2250 | – | – | – | – | – | –
5 | CCOC(=O)C(C)Sc1nc2cc(N3C(=O)C4=C(CCCC4)C3=O)c(F)cc2s1 (configuration not stated) | 290 | 80 | 80 | 80 | 60 | 60 | 60
6 | CCOC(=O)C(C)Sc1nc2cc(N3C(=O)c4ccccc4C3=O)c(Cl)cc2s1 (configuration not stated) | 85900 | – | – | – | – | – | –
7 | COC(=O)Sc1nc2cc(N3C(=O)C4=C(CCCC4)C3=O)c(Cl)cc2s1 | 520 | < 50 | 60 | 60 | < 50 | < 50 | < 50
8 | CC(C)OC(=O)CSc1nc2cc(N3C(=O)C4=C(CCCC4)C3=O)c(F)cc2s1 | 210 | 60 | 80 | 80 | 50 | 60 | 60
9 | CCOC(=O)CCSc1nc2cc(N3C(=O)c4ccccc4C3=O)c(F)cc2s1 | 5520 | – | – | – | – | – | –
10 | CCOC(=O)C(C)Sc1nc2cc(N3C(=O)c4ccccc4C3=O)c(F)cc2s1 (configuration not stated) | 132000 | – | – | – | – | – | –

More lines, main results first:

Row | Ki [1] [nM] | Structure (SMILES) | inhibition of growth at 150 g/ha (Brassica juncea) [%] | inhibition of growth at 150 g/ha (Eclipta prostrata) [%] | inhibition of growth at 150 g/ha (Amaranthus retroflexus) [%] | inhibition of growth at 150 g/ha (Setaria faberi) [%] | inhibition of growth at 150 g/ha (Digitaria sanguinalis) [%] | inhibition of growth at 150 g/ha (Echinochloa crus-galli) [%]
11 | 750 | CCOC(=O)CCCSc1nc2cc(N3C(=O)C4=C(CCCC4)C3=O)c(Cl)cc2s1 | < 50 | 60 | 80 | < 50 | < 50 | < 50
12 | 470 | CCOC(=O)Sc1nc2cc(N3C(=O)C4=C(CCCC4)C3=O)c(Cl)cc2s1 | < 50 | 50 | 50 | < 50 | < 50 | < 50
13 | 1660 | CCOC(=O)CSc1nc2cc(N3C(=O)C4=C(CCCC4)C3=O)c(Cl)cc2s1 | < 50 | 60 | 80 | < 50 | < 50 | < 50
14 | 320 | CCOC(=O)CCSc1nc2cc(N3C(=O)C4=C(CCCC4)C3=O)c(Cl)cc2s1 | 60 | 60 | 60 | < 50 | < 50 | < 50
15 | 3920 | COC(=O)CSc1nc2cc(N3C(=O)C4=C(CCCC4)C3=O)c(Cl)cc2s1 | < 50 | 60 | 60 | < 50 | < 50 | < 50
16 | 800 | CCOC(=O)C(C)Sc1nc2cc(N3C(=O)C4=C(CCCC4)C3=O)c(Cl)cc2s1 (configuration not stated) | < 50 | 60 | 60 | < 50 | < 50 | < 50
